Source: PubChem
RanGTP-Impb inh: inhibitors of RanGTP-importin-beta interaction, primary screen, biochemical, FRET, CFP-Ran, YFP-importin-beta, homogeneous; cell-free CFP-Ran/YFP-importin-beta FRET ratio; inhibition, % (no concentration beside the values); AID 2216; 1.1% of 300,000 active;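 active means more than half of the replicate wells show a fall in the fluorescence ratio signal beyond about 16%, limit read from the data, passing the limit was not always enough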;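 further: 0% = DMSO wells and 100% = Ran loaded with GDP instead of GTP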
Wee1 degr inh: human Wee1 degradation inhibition, primary screen | 1.2% of 220,000 active | HeLa Luc-Wee1K328M stability, luciferase luminescence; 100% = proteasome inhibitor MG132 effect | reporter increase, % at 5 µM;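 active means activation above the mean of all tested compounds plus 3 SD, set per screening run, cut at about 8.8% in these data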;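 further: cells exposed to compound for 20 h before luminescence read; 0% = DMSO alone and 100% = MG132 at 30 µM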
AI-2 QS modul: modulates the Vibrio harveyi AI-2 quorum sensing system; Vibrio harveyi JMH597 AI-2 luminescence/OD600 ratio, 9 h; stronger effect = lower value; strain lacks LuxN and CqsS sensors; 0 = neutral-control median; activity change, % at 7.5 µM; 0.4% of 300,000 active; AID 2094; in the data active means activity change below about -75%, passing the limit was not always enough;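 further: luminescence divided by OD600 gain over 9 h not by final OD600 alone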
Runt-SMMHC FRET: Runt domain-CBFb-SMMHC interaction inhibition; Cerulean-Runt/Venus-CBFb-SMMHC FRET ratio 530/480, 1 h; 0.74% of 220,000 active; inhibition, % at 20 µM; AID 1434; Q01196+Q13951;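 active means mean inhibition across duplicate retests at 20 µM reaching about 50%, limit read from the data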;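 further: 0% = DMSO wells and 100% = wells with excess untagged CBFb-SMMHC; inhibitors lower the FRET ratio by blocking Runt binding to CBFb-SMMHC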
KLK7 zymogen act: proKLK7 (human) activation, primary screen. purified proKLK7, EDANS-DABCYL substrate fluorescence; 100% is mature enzyme control, 0% vehicle. activation, % at 7 µM. 0.9% of 370,000 active. AID 652039;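 active means activation above the mean of all tested compounds plus 3 SD, computed per campaign excluding outliers beyond control limits, cut at about 13% in these data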
Runt-CBFb FRET: Runt domain-CBFb interaction inhibition; inhibition, % at 20 µM; Cerulean-Runt/Venus-CBFb FRET ratio 530/480, 1 h; Q01196+Q13951; 0.46% of 220,000 active; AID 1496;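 active means inhibition over about 50% at 20 µM in the single-dose screen, limit read from the data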;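 further: 0% = DMSO wells and 100% = excess unlabeled CBFb competitor control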
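Measured by: fluorescence energy transfer, 422 nm excitation, 530/480 nm emission; Assay system: Cerulean-Runt domain; Medium: Tris pH 7.5 buffer with BSA; Measure: loss of energy transfer signal; Controls: 5 µM unlabeled CBFb as full-inhibition high control; Incubation: protein complex preformed 1 h, compound exposure 1 h, room temperature, dark.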
* = called active by the depositor. Sampled rows, rich in hits. Any-hit rate of the full collection: about 2.9%.

CCOc1cccc(CN2CCN(Cc3ccc(C)o3)C(CCO)C2)c1O (configuration not stated) was read as RanGTP-Impb inh -3.6, Wee1 degr inh 9.3*, AI-2 QS modul 15.9, Runt-SMMHC FRET 2.1, KLK7 zymogen act -0.8 and Runt-CBFb FRET 0.0.
Screening Cc1cc(C)c(C#N)c(Sc2ccc(N)cc2)n1 returned RanGTP-Impb inh 2.1, Wee1 degr inh 0.8, AI-2 QS modul -16.3, Runt-SMMHC FRET 1.6, KLK7 zymogen act -0.2 and Runt-CBFb FRET 1.1.
Screening Cc1ccc(C)c(N2CCN(S(=O)(=O)c3ccc4c(c3)CCC(=O)N4)CC2)c1 returned RanGTP-Impb inh 3.6, Wee1 degr inh -0.6, AI-2 QS modul 51.0, Runt-SMMHC FRET 0.1 and Runt-CBFb FRET 103.8*.
CNc1nc(-c2c[nH]c3ccccc23)cs1 was read as RanGTP-Impb inh 1.3, Wee1 degr inh 0.8, AI-2 QS modul 58.9, Runt-SMMHC FRET -2.4, KLK7 zymogen act -0.2 and Runt-CBFb FRET 2.0.
CCN(CC)CCOc1cc2c(nn1)Oc1ccccc1N2C was read as RanGTP-Impb inh -1.7, Wee1 degr inh 0.7, AI-2 QS modul 21.0, Runt-SMMHC FRET 1.3, KLK7 zymogen act 16.3* and Runt-CBFb FRET -2.0.
Screening Cc1ccc(S(=O)(=O)N2CCCC2CNC(=O)C(=O)Nc2ccc(F)cc2)cc1 (configuration not stated) returned RanGTP-Impb inh 31.5*, AI-2 QS modul 16.8 and KLK7 zymogen act 0.2.
For Cc1ccc(C(=O)COC(=O)c2cc(=O)[nH]c3ccccc23)cc1C the results were RanGTP-Impb inh 37.1*, Wee1 degr inh 3.4, AI-2 QS modul 9.8, Runt-SMMHC FRET -2.9, KLK7 zymogen act -1.0 and Runt-CBFb FRET 0.4.
`CCCc1cc(=O)oc2cc(C)cc(OC(C)C(=O)NCCN3CCOCC3)c12` (configuration not stated) gave RanGTP-Impb inh 1.3, AI-2 QS modul -7.6 and KLK7 zymogen act 6.4.
O=C(Nc1cccc2nsnc12)c1cc2c(cc1Cl)Sc1nccn1S2(=O)=O was read as KLK7 zymogen act 8.6.
`O=C(OCc1cn(Cc2ccc(F)c(F)c2)nn1)N1CCOCC1` gave KLK7 zymogen act 0.4.
`COc1cc(NC(=S)NCCCN2CCOCC2)cc(OC)c1` gave RanGTP-Impb inh 3.7, Wee1 degr inh 9.6*, AI-2 QS modul 14.9, Runt-SMMHC FRET 1.9, KLK7 zymogen act -0.3 and Runt-CBFb FRET 2.9.
`Cc1ccc2[nH]c(C(=O)O)c(-c3ccccc3)c2c1` gave RanGTP-Impb inh -2.7, Wee1 degr inh -0.9, AI-2 QS modul 5.0, Runt-SMMHC FRET 0.1, KLK7 zymogen act -0.4 and Runt-CBFb FRET 0.6.
CCCNC(=S)N1CCC(NC(=O)C2CCCCC2)CC1 was read as RanGTP-Impb inh -3.9, Wee1 degr inh 10.5*, AI-2 QS modul 4.4, Runt-SMMHC FRET 0.5, KLK7 zymogen act -0.3 and Runt-CBFb FRET -3.1.
For CCOc1ccc(NS(=O)(=O)c2cc(C(=O)N(CC)CC(=O)NCc3cccs3)ccc2C)cc1 the results were RanGTP-Impb inh -3.1, AI-2 QS modul 3.8 and KLK7 zymogen act 0.3.
CC1=C(C(N)=O)C(c2cccs2)n2ncnc2N1 (configuration not stated) was read as RanGTP-Impb inh -0.5, Wee1 degr inh 1.1, AI-2 QS modul 14.3, Runt-SMMHC FRET -0.6, KLK7 zymogen act -0.4 and Runt-CBFb FRET 1.1.
COc1ccc(C(=O)NCCNc2nc3ccc(C)cc3cc2C#N)cc1OC was read as RanGTP-Impb inh 77.1*, AI-2 QS modul 3.1 and KLK7 zymogen act 2.3.
For COc1ccc(-c2cn3cccnc3n2)cc1NC(=O)C(C)C the results were RanGTP-Impb inh -3.6, AI-2 QS modul 16.4 and KLK7 zymogen act 8.3.
